Source: ChEMBL document CHEMBL3994673, “Design and Synthesis of Potent and Selective PIM Kinase Inhibitors by Targeting Unique Structure of ATP-Binding Pocket” (ACS Med Chem Lett, 2017)
In brackets after ≈: the same amount, converted by molar mass.

Assays:
[1] = target: T1, Serine/threonine-protein kinase pim-1 (Homo sapiens, UniProt P11309); assay: Inhibition of PIM1 (unknown origin) using 5-FAM-RSRHSSYPAGT-CONH2 as substrate after 2 hrs by electrophoretic mobility shift assay
[2] = target: Platelet-derived growth factor receptor alpha (Homo sapiens) (UniProt P16234); assay: Inhibition of recombinant human N-terminal GST-tagged PDGFRalpha cytoplasmic domain (550 to 1089 end residues) expressed in baculovirus infected sf21 cells at 200 nM using CSKtide as substrate by electrophoretic mobility shift assay relative to control
How it was run: (§1)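 Single-point screen of a 52-kinase panel with compound at 200 nM, read as % inhibition of each kinase; run by a contract lab (Carna Biosciences).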

[3] = target: T2, Serine/threonine-protein kinase D2 (Homo sapiens) (UniProt Q9BZL6); assay: Inhibition of full length recombinant human N-terminal GST-tagged PKD2 (1 to 878 end residues) expressed in baculovirus infected sf21 cells at 200 nM using GS peptide as substrate by electrophoretic mobility shift assay relative to control; how it was run: as §1
T2 sequence (whole entry): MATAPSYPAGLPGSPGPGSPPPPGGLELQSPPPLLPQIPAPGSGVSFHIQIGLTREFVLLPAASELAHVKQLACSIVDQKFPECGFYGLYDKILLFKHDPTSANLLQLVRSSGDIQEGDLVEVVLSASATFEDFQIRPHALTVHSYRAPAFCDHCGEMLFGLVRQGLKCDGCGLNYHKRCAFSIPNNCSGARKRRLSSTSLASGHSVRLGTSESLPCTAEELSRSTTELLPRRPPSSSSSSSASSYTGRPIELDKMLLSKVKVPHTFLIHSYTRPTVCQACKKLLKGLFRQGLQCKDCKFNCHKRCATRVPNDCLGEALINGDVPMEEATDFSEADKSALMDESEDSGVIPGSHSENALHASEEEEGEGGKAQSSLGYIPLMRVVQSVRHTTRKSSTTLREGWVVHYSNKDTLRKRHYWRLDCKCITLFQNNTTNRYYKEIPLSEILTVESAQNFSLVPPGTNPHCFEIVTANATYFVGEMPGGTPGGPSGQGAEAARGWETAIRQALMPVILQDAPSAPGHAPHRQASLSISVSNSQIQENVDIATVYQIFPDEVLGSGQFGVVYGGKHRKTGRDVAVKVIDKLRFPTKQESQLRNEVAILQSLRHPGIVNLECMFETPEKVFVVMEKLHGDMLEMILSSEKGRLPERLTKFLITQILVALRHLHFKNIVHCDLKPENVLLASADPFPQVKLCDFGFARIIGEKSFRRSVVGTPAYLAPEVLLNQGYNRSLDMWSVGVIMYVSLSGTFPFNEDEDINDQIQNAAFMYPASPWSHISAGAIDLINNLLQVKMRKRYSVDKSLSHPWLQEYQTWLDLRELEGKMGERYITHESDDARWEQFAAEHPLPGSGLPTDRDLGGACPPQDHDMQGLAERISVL

[4] = target: Death-associated protein kinase 1 (Homo sapiens) (UniProt P53355); assay: Inhibition of recombinant human N-terminal GST-tagged DAPK1 catalytic domain (1 to 289 residues) expressed in baculovirus infected sf21 cells at 200 nM using DAPK1tide as substrate by electrophoretic mobility shift assay relative to control; how it was run: as §1
[5] = target: Rho-associated protein kinase 1 (Homo sapiens) (UniProt Q13464); assay: Inhibition of recombinant human N-terminal GST-tagged ROCK1 catalytic domain (1 to 477 residues) expressed in baculovirus infected sf21 cells at 200 nM using LIMKtide as substrate by electrophoretic mobility shift assay relative to control; how it was run: as §1
[6] = Stability in mouse liver microsomes assessed as parent compound remaining at 1 uM after 1 hr; type: ADME, microsome; details: read-out: Stability
How it was run: (§2)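 Compound at 1 μM incubated with liver microsomes (0.3 mg/mL protein) at 37 °C for 1 h; value is percent of parent remaining. Performed by a contract lab (Cerep).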

[7] = Permeability in human Caco2 cells at 10 uM; type: ADME, cell-based; details: Caco-2, read-out: permeability
How it was run: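 Caco-2 monolayer permeability measured with compound at 10 μM, reported in units of 10–6 cm/s; performed by a contract lab (Cerep).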

[8] = Stability in human liver microsomes assessed as parent compound remaining at 1 uM after 1 hr; type: ADME, microsome; details: read-out: Stability; how it was run: as §2
WI-38 = assay: Growth inhibition of human WI38 cells after 48 hrs by CCK8 assay; type: cell-based; details: WI-38, 48 h
How it was run: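 Cells incubated with compound for 48 h for growth inhibition.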

[9] = Growth inhibition of human MOLM16 cells after 72 hrs by CCK8 assay; type: functional, cell-based; details: MOLM16, 72 h
[10] = target: T3, Serine/threonine-protein kinase pim-2 (Homo sapiens, UniProt Q9P1W9); assay: Inhibition of full length recombinant human N-terminal GST-tagged PIM2 (1 to 311 residues) expressed in baculovirus infected sf21 cells at 200 nM using S6K2 peptide as substrate by electrophoretic mobility shift assay relative to control; how it was run: as §1
[11] = target: T3, Serine/threonine-protein kinase pim-2; assay: Inhibition of full length recombinant human N-terminal GST-tagged PIM2 (1 to 311 residues) expressed in baculovirus infected sf21 cells using S6K2 peptide as substrate by electrophoretic mobility shift assay
[12] = target: Protein kinase C alpha type (Homo sapiens) (UniProt P17252); assay: Inhibition of full length recombinant human N-terminal GST-tagged PKCalpha (1 to 672 residues) expressed in baculovirus infected sf21 cells at 200 nM using PKC peptide as substrate by electrophoretic mobility shift assay relative to control; how it was run: as §1
[13] = target: T4, Serine/threonine-protein kinase pim-3 (Homo sapiens, UniProt Q86V86); assay: Inhibition of full length recombinant human N-terminal GST-tagged PIM3 (1 to 326 end residues) expressed in baculovirus infected sf21 cells at 200 nM using S6K2 peptide as substrate by electrophoretic mobility shift assay relative to control; how it was run: as §1
[14] = target: T4, Serine/threonine-protein kinase pim-3; assay: Inhibition of full length recombinant human N-terminal GST-tagged PIM3 (1 to 326 end residues) expressed in baculovirus infected sf21 cells using S6K2 peptide as substrate by electrophoretic mobility shift assay
hERG (KCNH2) = hERG (KCNH2) (Homo sapiens, UniProt Q12809); assay: Inhibition of human ERG expressed in CHO cells at 10 uM by patch clamp method relative to control; type: cell-based; details: CHO cells expressing human ERG
How it was run: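 hERG block measured by patch clamp with compound at 10 μM; performed by a contract lab (Cerep).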

[15] = target: T1, Serine/threonine-protein kinase pim-1; assay: Inhibition of full length recombinant human N-terminal His-tagged PIM1 (1 to 313 end residues) expressed in baculovirus infected sf21 cells at 200 nM using S6K2 peptide as substrate by electrophoretic mobility shift assay relative to control; how it was run: as §1
[16] = Aqueous solubility of the compound in pH 7.4 PBS by HPLC-UV method; type: physicochemical
How it was run: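 Tested in PBS pH 7.4 with a final DMSO concentration of 2%; performed by a contract lab (Cerep).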

[17] = target: T1, Serine/threonine-protein kinase pim-1; assay: Inhibition of full length recombinant human N-terminal His-tagged PIM1 (1 to 313 end residues) expressed in baculovirus infected sf21 cells using S6K2 peptide as substrate by electrophoretic mobility shift assay

Structure (SMILES): CCc1ccc2c(/C=C3\Oc4c(ccc(O)c4CN4CCNCC4)C3=O)c[nH]c2n1
- IC50 [1]: 16 nM

Structure (SMILES): COc1ccc2c(c1CN1CCNCC1)O/C(=C\c1c[nH]c3nc(F)ccc13)C2=O
- inhibition [2]: 79%
- inhibition [3]: 59%
- IC50 [1]: 0.28 nM
- inhibition [4]: 97%
- inhibition [5]: 94%

Structure (SMILES): COc1ccc2c(c1CN1CCNCC1)O/C(=C\c1n[nH]c3ccccc13)C2=O
- remaining at 1 h, 1 µM [6]: 83%
- Papp at 10 µM [7]: 0.89 ×10⁻⁶ cm/s
- remaining at 1 h, 1 µM [8]: 68%

Structure (SMILES): CN1CCC(CNc2ccc3ncc(-c4cccc(OC(F)(F)F)c4)n3n2)CC1 [SGI-1776]
- IC50 (WI-38): 1.7 µM
- IC50 [9]: 600 nM

Structure (SMILES): CCc1ccc2c(/C=C3\Oc4c(ccc(OC)c4CN4CCNCC4)C3=O)c[nH]c2n1
- inhibition [3]: 90%
- inhibition [10]: 23%
- IC50 [1]: 1.1 nM
- inhibition [4]: 77%
- IC50 [11]: 290 nM
- inhibition [5]: 50%
- inhibition [12]: 10%

Structure (SMILES): O=C1/C(=C/c2c[nH]c3nc(Cl)ccc23)Oc2c1ccc(O)c2CN1CCNCC1
- IC50 (WI-38): > 10 µM
- inhibition [2]: 63%
- inhibition [13]: > 99%
- IC50 [14]: 0.88 nM
- remaining at 1 h, 1 µM [6]: 63%
- inhibition at 10 µM (hERG (KCNH2)): 30%
- inhibition [3]: 30%
- inhibition [15]: 99%
- solubility [16]: 130 µM (≈ 53.4 µg/mL)
- IC50 [9]: 200 nM
- IC50 [17]: 1.3 nM
- Papp at 10 µM [7]: 1.7 ×10⁻⁶ cm/s
- inhibition [10]: 58%
- IC50 [1]: 1.4 nM
- remaining at 1 h, 1 µM [8]: 82%
- inhibition [4]: 57%
- IC50 [11]: 140 nM

Structure (SMILES): O=C1/C(=C/c2c[nH]c3nc(F)ccc23)Oc2c1ccc(O)c2CN1CCNCC1
- IC50 [1]: 1.8 nM

Structure (SMILES): COc1ccc2c(c1CN1CCNCC1)O/C(=C\c1c[nH]c3ncccc13)C2=O
- inhibition [13]: > 50%
- remaining at 1 h, 1 µM [6]: 72%
- inhibition at 10 µM (hERG (KCNH2)): 19%
- inhibition [15]: > 50%
- solubility [16]: ≥ 200 µM
- Papp at 10 µM [7]: 2.1 ×10⁻⁶ cm/s
- IC50 [1]: 0.84 nM
- remaining at 1 h, 1 µM [8]: 90%
- IC50 [11]: 390 nM
- inhibition [5]: > 75%
- inhibition [12]: > 75%

Structure (SMILES): COc1ccc2c(c1CN1CCNCC1)O/C(=C\c1c[nH]c3nc(-c4ccccc4)ccc13)C2=O
- IC50 [1]: 16 nM

Structure (SMILES): N[C@@H]1CCCN(c2c(/C=C3\SC(=O)NC3=O)cccc2-c2ccccc2)C1
- IC50 (WI-38): > 10 µM
- IC50 [9]: 12 nM

Structure (SMILES): CCCCc1ccc2c(/C=C3\Oc4c(ccc(OC)c4CN4CCNCC4)C3=O)c[nH]c2n1
- IC50 [1]: 2.1 nM

Structure (SMILES): COc1ccc2c(c1CN1CCNCC1)O/C(=C\c1c[nH]c3nc(C)ccc13)C2=O
- remaining at 1 h, 1 µM [6]: 69%
- inhibition at 10 µM (hERG (KCNH2)): 14%
- solubility [16]: 130 µM (≈ 52.6 µg/mL)
- Papp at 10 µM [7]: 0.13 ×10⁻⁶ cm/s
- inhibition [10]: 25%
- IC50 [1]: 0.64 nM
- remaining at 1 h, 1 µM [8]: 74%
- inhibition [4]: 91%
- IC50 [11]: 300 nM
- inhibition [5]: 50%
- inhibition [12]: 10%

Structure (SMILES): Cc1ccc2c(/C=C3\Oc4c(ccc(O)c4CN4CCNCC4)C3=O)c[nH]c2n1
- IC50 [1]: 3.8 nM
- IC50 [11]: 510 nM

Structure (SMILES): CCCc1ccc2c(/C=C3\Oc4c(ccc(OC)c4CN4CCNCC4)C3=O)c[nH]c2n1
- IC50 [1]: 4.5 nM

Structure (SMILES): COc1ccc2c(c1CN1CCNCC1)O/C(=C\c1c[nH]c3nc(Cl)ccc13)C2=O
- inhibition [2]: 61%
- inhibition [13]: > 99%
- IC50 [14]: 0.4 nM
- remaining at 1 h, 1 µM [6]: 58%
- inhibition at 10 µM (hERG (KCNH2)): 22%
- inhibition [3]: 62%
- inhibition [15]: 99%
- solubility [16]: 21 µM (≈ 8.92 µg/mL)
- IC50 [17]: 0.49 nM
- Papp at 10 µM [7]: 0.31 ×10⁻⁶ cm/s
- inhibition [10]: 41%
- IC50 [1]: 0.41 nM
- remaining at 1 h, 1 µM [8]: 82%
- inhibition [4]: 80%
- IC50 [11]: 140 nM

Structure (SMILES): O=C1/C(=C/c2c[nH]c3ncccc23)Oc2c1ccc(O)c2CN1CCNCC1
- IC50 [1]: 2 nM
- IC50 [11]: 420 nM
